Activity calls are given as the source filed them. The rule behind the calls is not given here.

Drawing on ChEMBL document CHEMBL4152204, “Discovery of N-hydroxy-3-alkoxybenzamides as direct acid sphingomyelinase inhibitors using a ligand-based pharmacophore model” (Eur J Med Chem, 2018), this text covers IC50, inhibition and Activity for 36 compounds.

For experiment [1], the target named is T1, Sphingomyelin phosphodiesterase (Homo sapiens, UniProt P17405).
T1 sequence (P17405 whole entry): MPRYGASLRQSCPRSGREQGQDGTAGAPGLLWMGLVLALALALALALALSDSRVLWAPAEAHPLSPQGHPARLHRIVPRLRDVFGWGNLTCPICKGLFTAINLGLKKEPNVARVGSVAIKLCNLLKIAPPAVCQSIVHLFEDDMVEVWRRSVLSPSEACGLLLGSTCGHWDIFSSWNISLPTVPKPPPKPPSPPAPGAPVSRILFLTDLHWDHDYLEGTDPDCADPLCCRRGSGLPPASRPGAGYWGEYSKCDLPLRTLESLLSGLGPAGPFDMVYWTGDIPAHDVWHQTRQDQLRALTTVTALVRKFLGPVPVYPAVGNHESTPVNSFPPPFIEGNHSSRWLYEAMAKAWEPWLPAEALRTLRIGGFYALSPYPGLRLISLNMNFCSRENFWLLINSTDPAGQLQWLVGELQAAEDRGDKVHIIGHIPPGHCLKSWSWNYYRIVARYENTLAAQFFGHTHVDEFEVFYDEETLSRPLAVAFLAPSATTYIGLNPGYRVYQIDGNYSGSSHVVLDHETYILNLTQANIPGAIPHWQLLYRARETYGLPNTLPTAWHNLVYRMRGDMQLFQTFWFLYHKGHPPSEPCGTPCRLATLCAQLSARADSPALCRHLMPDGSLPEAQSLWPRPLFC
Nature of the experiment: Inhibition of acid sphingomyelinase in human HuH7 cell lysate using NBD-sphingomyelin as substrate after 30 mins by TLC based fluorescence assay.

Experiment [2] addresses T2, Sphingomyelin phosphodiesterase 2 (Homo sapiens) (UniProt O60906).
T2 sequence (whole entry): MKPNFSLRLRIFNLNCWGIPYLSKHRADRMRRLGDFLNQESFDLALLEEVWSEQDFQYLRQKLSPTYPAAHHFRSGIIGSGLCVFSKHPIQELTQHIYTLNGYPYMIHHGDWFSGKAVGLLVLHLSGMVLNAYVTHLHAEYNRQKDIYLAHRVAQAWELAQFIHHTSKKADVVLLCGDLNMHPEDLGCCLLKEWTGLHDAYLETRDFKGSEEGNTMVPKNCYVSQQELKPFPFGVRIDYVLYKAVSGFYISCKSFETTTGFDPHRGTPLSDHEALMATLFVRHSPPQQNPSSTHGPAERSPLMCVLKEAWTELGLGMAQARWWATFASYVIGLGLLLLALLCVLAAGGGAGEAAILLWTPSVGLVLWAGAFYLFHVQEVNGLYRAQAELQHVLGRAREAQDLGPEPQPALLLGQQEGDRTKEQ
Nature of the experiment: Inhibition of neutral sphingomyelinase (unknown origin) assessed as reduction in NBD-ceramide release at 100 uM by TLC based fluorescence assay.

The target of experiment [3] is T3, Sphingomyelin phosphodiesterase (Bos taurus, UniProt Q0VD19).
T3 sequence (Q0VD19 whole entry): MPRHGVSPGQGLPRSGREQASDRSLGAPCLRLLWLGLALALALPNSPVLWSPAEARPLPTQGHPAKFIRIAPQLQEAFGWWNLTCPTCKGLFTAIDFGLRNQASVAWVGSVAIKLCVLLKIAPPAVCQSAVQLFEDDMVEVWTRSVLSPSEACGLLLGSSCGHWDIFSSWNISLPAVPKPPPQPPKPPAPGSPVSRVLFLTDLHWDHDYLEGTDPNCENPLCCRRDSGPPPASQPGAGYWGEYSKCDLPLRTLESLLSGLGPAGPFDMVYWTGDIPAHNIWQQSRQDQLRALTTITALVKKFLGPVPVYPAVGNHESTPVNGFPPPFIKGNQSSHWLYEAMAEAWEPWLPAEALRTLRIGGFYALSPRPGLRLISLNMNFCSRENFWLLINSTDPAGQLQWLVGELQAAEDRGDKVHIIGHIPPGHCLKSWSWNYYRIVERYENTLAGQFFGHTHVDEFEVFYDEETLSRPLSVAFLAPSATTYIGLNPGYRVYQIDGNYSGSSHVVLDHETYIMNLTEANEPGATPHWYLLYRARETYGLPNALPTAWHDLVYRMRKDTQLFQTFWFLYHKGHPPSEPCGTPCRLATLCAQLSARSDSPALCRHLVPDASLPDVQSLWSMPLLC
Nature of the experiment: Inhibition of bovine brain-derived acidic sphingomyelinase.

The next experiment deals with NIH3T3. Nature of the experiment: Cytoprotective activity against UV-induced apoptosis in mouse NIH/3T3 cells assessed as necrotic cells preincubated for 20 hrs followed by UV irradiation for 5 mins and measured after 24 hrs by flow cytometric analysis. The class given is functional, cell-based. In outline:
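NIH3T3 cells grown in DMEM plus 10% FBS at 37 °C and 5% CO₂, seeded in 6-well plates and left overnight. Inhibitor (0–60 µM, DMSO solvent) added for 20 h. Medium replaced, then UV at peak 315 nm, 0.29 mW/cm² for 5 min. Cells kept with inhibitor 24 h more before flow cytometry by quadrant regions. Untreated, unirradiated cells served as control. Three independent experiments.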

A word on the IC50: it is the concentration at which inhibition is half-maximal. The low end stands for greater potency, the high end for weaker potency. `COc1c(O)cc2oc3cc(O)c(CC=C(C)C)c(O)c3c(=O)c2c1C/C=C(\C)CCC=C(C)C` [COWANIN] registered an IC50 in experiment [1] of 19.2 µM.
Consider `O=C(c1cc(-c2ccccc2)n(-c2ccc(Cl)cc2Cl)n1)N1CCOCC1`, for which the IC50 in experiment [1] is 28.2 µM.
On the same count and under the same terms, the same measure for `Cc1cc2[nH]c(=O)c(=O)[nH]c2cc1S(=O)(=O)N1CCN(c2cccc(C(F)(F)F)c2)CC1`: 20 µM.
Still for that read-out and setting: the same measure for `Cc1cc2[nH]c(=O)c(=O)[nH]c2cc1S(=O)(=O)N1CCN(c2cccc(Cl)c2)CC1`: 20 µM.
Still for that read-out and setting: the same measure for `CCCCCCCC1Cc2cc(O)c(C(=O)O)c(O)c2C(C)O1` (stereo not drawn): 68.7 µM.
In experiment [1], `CCCCCCCCCCOc1cc(C(=O)NCCO)ccc1OC` yielded a 50% inhibitory concentration (IC50) of 71 µM.
Take `O=P(O)(O)O[C@H]1[C@H](O)[C@@H](OP(=O)(O)O)[C@H](O)[C@@H](OP(=O)(O)O)[C@H]1O`: 26.7 µM corresponded to half-maximal inhibition in experiment [1] (IC50).
Same read-out and setting: the same measure for `CCOc1ccc2oc(-c3cc(Br)cc4c3OCOC4)c(N)c(=O)c2c1`: 3.5 µM.
Same read-out and setting: the same measure for `CCCCCCCCCC(OP(=O)(O)O)OP(=O)(O)O`: 0.3 µM; for `CCCCCCCC(OP(=O)(O)O)OP(=O)(O)O`: 0.35 µM.
Still for that read-out and setting: in the case of `CCCCCCCCOC(=O)c1c(CSC(=N)N)n(C)c2cc(Br)c(OC(C)=O)cc12` it was 31.6 µM.
As for `Cc1c(C(=O)Nc2cccc(C(F)(F)F)c2)oc2ccc(S(=O)(=O)N3CCOCC3)cc12`, inhibition in experiment [1] was half-maximal at 22.4 µM (IC50).
The compound `COc1ccc(COc2cccc(C(=O)NO)c2)cc1` registered a 50% inhibitory concentration (IC50) in experiment [1] of 42.7 µM.
On the same count and under the same terms, in the case of `CCCCCCCCCCOc1cc(C(=O)NO)ccc1O` it was 17.4 µM.
Consider `CCCCCCCCCCOc1cccc(C(=O)NO)c1`, for which the inhibition entry in experiment [2] was “inactive”. For the same compound, inhibition in experiment [1] was half-maximal at 1.42 µM (IC50).
Regarding `CCCCCCCCOc1cc(C(=O)NO)ccc1OC`, the IC50 in experiment [1] is 16.1 µM.
On to `CCN(CC)C(=O)/C=C/Cc1c(O)c(OC)cc2oc3cc(OC)cc(O)c3c(=O)c12`, for which, in experiment [1], the IC50 fell in the range of 4.89 to 5.07 µM.
Turning to `CC(C)N1C(=N)/C(=C\c2nc(=O)c3ccccc3[nH]2)c2ccccc21`, half-maximal inhibition in experiment [1] (IC50) was put at 31.6 µM. That is a double-digit micromolar value.
Still for that read-out and setting: in the case of `COc1cc(/C=C2/SC(=S)N(Nc3ncc(C(F)(F)F)cc3Cl)C2=O)cc(OC)c1OC` it was 28.2 µM.
The compound `COc1ccc(/C=N/NC(=O)c2[nH]c3ccc(Cl)cc3c2-c2ccccc2)c(C(=O)O)c1OC` gave a concentration for half-maximal inhibition (IC50) in experiment [1] of 14.1 µM. Against the preceding compound, the IC50 is about 2-fold lower.
`CCCCCCCCS(=O)(=O)OC[C@H]1OC(O)[C@H](OP(=O)(O)O)[C@@H](O)[C@@H]1OP(=O)(O)O` (stereo partly drawn): the IC50 in experiment [1] worked out at 2.34 µM.
The same measure, in the same setting: in the case of `CCCCCCCCOc1cccc(C(=O)NO)c1` it was 17.4 µM.
Take `O=C(NO)c1cccc(OCc2ccccc2)c1`: the half-maximal inhibitory concentration (IC50) in experiment [1] is 60.4 µM.
As to `COc1ccc(C(=O)NO)cc1OCc1ccccc1`, in experiment [1], half-maximal inhibition (IC50) required 10.5 µM.
`N#Cc1ccc(COc2cccc(C(=O)NO)c2)cc1` gave an IC50 in experiment [1] of 52.9 µM. This IC50 is about 5-fold higher than that of the compound before.
As to `COc1c(O)cc2oc3cc(O)c(CC=C(C)C)c(O)c3c(=O)c2c1CC=C(C)C` [MANGOSTIN], the IC50 was 14.1 µM in experiment [3] and 24.7 µM in experiment [1].
With `O=C(NO)c1cccc(OCc2ccc(Br)cc2)c1`, the IC50 in experiment [1] stood at 19.4 µM.
In the case of `CN(C)CCC=C1c2ccccc2CCc2ccccc21`, the Activity entry in the experiment on NIH3T3 is “Dose-dependent effect”.
In turn, `O=c1cc(-c2ccc3c(c2)OCCCO3)oc2c1ccc1ccccc12` registered an IC50 in experiment [1] of 24.3 µM.
`COc1ccc(C(=O)NO)cc1OCc1ccc(Br)cc1`: in experiment [1], the IC50 was determined as 7.78 µM.
In experiment [1], `CC1=C(C(=O)Nc2ccccc2)C(c2ccc(Cl)cc2)n2c(s/c(=C/c3cccc(OCC(=O)O)c3)c2=O)=N1` (stereo not drawn) gave an IC50 of 25.1 µM.
The same measure, in the same setting: the same measure for `CCNC(=O)/C=C/Cc1c(O)c(OC)cc2oc3cc(OC)cc(O)c3c(=O)c12`: 4.89 to 5.07 µM; for `CCCCCCCCCCCCS(=O)(=O)O[C@H]1OC(O)[C@H](OP(=O)(O)O)[C@@H](O)[C@@H]1OP(=O)(O)O` (stereo partly drawn): 0.44 µM; for `CCCCCCCCCCCCOc1cc(C(=O)NO)ccc1OC`: 18.6 µM.
Still for that read-out and setting: the same measure for `CCCCCCCCCCOc1cc(C(=O)NCC(C)O)ccc1OC` (stereo not drawn): 85.2 µM; for `CCCCc1oc2ccccc2c1C(=O)c1cc(I)c(OCCN(CC)CC)cc1I`: 39.8 µM.
